Assay results reported in ChEMBL document CHEMBL3632578, “Identification of β-Lapachone Analogs as Novel MALT1 Inhibitors To Treat an Aggressive Subtype of Diffuse Large B-Cell Lymphoma” (J Med Chem, 2015).

Legend:
[1] = target: T1, Mucosa-associated lymphoid tissue lymphoma translocation protein 1 (Homo sapiens, UniProt Q9UDY8); experiment: Inhibition of MALT1 in human Jurkat cell lysate preincubated for 2 hrs followed by addition of 25 uM Ac-LRSR-AMC substrate for 3 hrs by fluorescence based assay; format: cell-free
T1 sequence (Q9UDY8 whole entry): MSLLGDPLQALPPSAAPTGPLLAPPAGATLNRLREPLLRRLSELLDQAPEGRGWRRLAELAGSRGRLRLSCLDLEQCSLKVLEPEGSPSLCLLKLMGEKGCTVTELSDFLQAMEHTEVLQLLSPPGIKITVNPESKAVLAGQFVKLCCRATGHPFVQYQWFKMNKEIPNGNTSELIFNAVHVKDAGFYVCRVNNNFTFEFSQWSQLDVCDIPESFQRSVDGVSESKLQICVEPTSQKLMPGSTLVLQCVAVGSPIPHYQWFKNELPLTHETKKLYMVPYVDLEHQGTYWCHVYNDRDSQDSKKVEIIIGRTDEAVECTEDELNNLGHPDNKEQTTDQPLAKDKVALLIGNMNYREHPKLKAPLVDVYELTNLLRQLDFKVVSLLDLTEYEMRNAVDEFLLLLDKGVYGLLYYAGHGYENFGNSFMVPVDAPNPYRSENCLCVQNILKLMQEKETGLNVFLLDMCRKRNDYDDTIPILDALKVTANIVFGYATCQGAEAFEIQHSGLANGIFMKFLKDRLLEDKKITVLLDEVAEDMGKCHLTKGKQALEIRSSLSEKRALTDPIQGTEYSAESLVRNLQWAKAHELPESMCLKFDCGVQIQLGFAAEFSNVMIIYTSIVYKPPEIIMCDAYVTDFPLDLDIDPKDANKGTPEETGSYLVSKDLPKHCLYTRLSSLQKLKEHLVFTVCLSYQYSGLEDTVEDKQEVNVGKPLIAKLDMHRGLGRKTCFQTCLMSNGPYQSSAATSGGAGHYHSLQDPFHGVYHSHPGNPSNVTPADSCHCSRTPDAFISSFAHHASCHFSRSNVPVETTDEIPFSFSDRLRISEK
Outline: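 MALT1 paracaspase activity in Jurkat cell lysate, read as fluorescence from AMC (7-amino-4-methylcoumarin) released when MALT1 cleaves the fluorogenic tetrapeptide Ac-LRSR-AMC. Inhibition is taken against an untreated control. IC50 is the mean of two independent experiments, each run in duplicate.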

[2] = Antiproliferative activity against human OCI-LY3 cells after 48 hrs by MTT assay; format: functional, cell-based; settings: OCI-Ly3, 48 h
[3] = target: T1, Mucosa-associated lymphoid tissue lymphoma translocation protein 1; experiment: Inhibition of His-tagged human MALT1 (catalytic domain-339-719 aa) by fluorescence based assay using 25 uM Ac-LRSR-AMC as substrate
[4] = target: T2, Mucosa-associated lymphoid tissue lymphoma translocation protein 1 (Homo sapiens) (UniProt Q9UDY8); experiment: Inhibition of MALT1 paracaspase activity in human OCI-LY3 cells assessed as decrease in cleaved CYLD level after 24 hrs by western blot analysis; format: cell-based
T2 sequence (whole entry): T1 sequence (Q9UDY8 whole entry)

[5] = Antiproliferative activity against human MJ cells; format: functional, cell-based
[6] = system: HuT78; experiment: Antiproliferative activity against human HUT78 cells; format: functional, cell-based
[7] = Antiproliferative activity against human SupT1 cells; format: functional, cell-based; settings: SUP-T1
[8] = system: A549; experiment: Antiproliferative activity against human A549 cells; format: functional, cell-based
[9] = Antiproliferative activity against human NK92 cells; format: functional, cell-based

SMILES | IC50 [1] [µM] | IC50 [2] [µM] | IC50 [3] [µM] | further results
CC(C)=CCC1=C(O)C(=O)c2cc(F)ccc2C1=O | > 10 |  |  | 
O=C1C=C(NCCc2ccccc2)c2ccccc2C1=O | > 100 |  |  | 
O=C1C=C(NCCCN2CCCC2=O)c2ccccc2C1=O | 14.4 |  |  | 
O=C1C=C(NC2CCN(Cc3ccccc3)CC2)c2ccccc2C1=O | 5.4 |  |  | 
O=C1C=C(NCCN2CCOCC2)c2ccccc2C1=O | 21.9 |  |  | 
CC(C)NC1=CC(=O)C(=O)c2ccccc21 | 20.4 |  |  | 
CN(C)C1=CC(=O)C(=O)c2ccccc21 | 2.5 | > 10 |  | 
CC(C)=CCC1=C(O)C(=O)c2cc(Br)ccc2C1=O | > 10 |  |  | 
O=C1C=C(NCCCN2CCCC2)c2ccccc2C1=O | 11.9 |  |  | 
COCCNC1=CC(=O)C(=O)c2ccccc21 | 7.8 | > 10 |  | 
CC1(C)CCC2=C(O1)c1cc(O)ccc1C(=O)C2=O |  |  | 9.3 | 
CNC(=O)CNC1=CC(=O)C(=O)c2ccccc21 | 3 | 9.4 |  | 
COc1cc2c(cc1OC)C1=C(CCC(C)(C)O1)C(=O)C2=O |  | 8.5 | 2.3 | 
CN(C)CCNC1=CC(=O)C(=O)c2ccccc21 | 1.6 |  |  | 
COc1cc2c(cc1OC)C(=O)C1=C(CCC(C)(C)O1)C2=O | > 10 |  |  | 
O=C(CNC1=CC(=O)C(=O)c2ccccc21)NCCc1ccccc1 | 3.1 |  |  | 
CC1(C)CCC2=C(O1)c1ccc(F)cc1C(=O)C2=O |  | 3.3 | 1.5 | inhibition [4]: Dose-dependent effect
COc1ccc2c(c1)C(=O)C(=O)C1=C2OC(C)(C)CC1 |  | 3.1 | 0.6 | 
CC1(C)CCC2=C(O1)c1ccccc1C(=O)C2=O [LAPACHONE] | 1.9 | 4 | 1.2 | 
CC1(C)CCC2=C(O1)c1ccc([N+](=O)[O-])cc1C(=O)C2=O |  | 4.6 | 0.4 | 
O=C1C=C(NC2CCN(Cc3ccccc3)C2)c2ccccc2C1=O (stereo not drawn) | 1.5 | > 10 |  | 
CC1(C)CCC2=C(O1)c1ccc(C#N)cc1C(=O)C2=O |  | 1.5 | 1.6 | IC50 [5]: 16.7 µM; inhibition [4]: Dose-dependent effect; IC50 [6]: 12.3 µM; IC50 [7]: 5.6 µM; IC50 [8]: 5.7 µM; IC50 [9]: 17 µM
CC1(C)CCC2=C(O1)c1ccc(Br)cc1C(=O)C2=O |  | 4.1 | 9.2 | 
O=C1C=C(NCC(=O)N2CCCC2)c2ccccc2C1=O | 4.1 |  |  | 
CC(C)(C)OC(=O)NCCNC1=CC(=O)C(=O)c2ccccc21 | 14.9 |  |  | 
COc1ccc2c(c1)C1=C(CCC(C)(C)O1)C(=O)C2=O |  | 17 | 9.2 | 
COCCOc1nc(-c2ccc(Cl)c(Cl)c2)n(-c2ccc(NC(=O)CCl)cc2)n1 |  | 2.6 | 3.3 | 
